The results in this text go back to PubChem BioAssay.

The nature of test [1]: inhibitors of TNFa-induced NFkB p65 translocation, primary screen, imaging, HUVEC, MLSMR starter and 10KST1 sets (AID 438;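 active means inhibition above 20% together with a positive visual image hit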;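 further: compound added about 3h40 before a 20 min TNFalpha stimulation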;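 on inhibition: signal is the nuclear over cytoplasmic p65 intensity ratio per well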). The conditions noted are these: HUVEC TNFa-induced p65 nuclear translocation; cell count: measured here: nuclei count (cytotoxicity indicator), at 2.08 µM; inhibition: at 2 µM, stronger effect = higher value, 0% TNFa-plus-vehicle, 100% no-TNFa wells.
Test [2] can be described thus: inhibitors of E-selectin induction by TNFa, primary screen, imaging, HUVEC, immunofluorescence, MLSMR starter and 10KST1 sets (AID 487;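 active means visually confirmed hit in the image check and inhibition above 20%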;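 on inhibition: signal is fraction of cell area covered by stained E-selectin grains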;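 on nuclei count: 100% = median nuclei count of all wells on the same plate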). The conditions noted are these: HUVEC TNFalpha-induced E-selectin immunofluorescence imaging, at 2 µM; inhibition: stronger effect = higher value; nuclei count: measured here: cell number, toxicity.
Test [3] is described as follows: DUSP6 inhibitors restoring Erk phosphorylation by chemical complementation, primary imaging in DUSP6-transfected HeLa (AID 609;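 active means compounds giving at least 50% inhibition in the cell-based MKP-3 phosphatase rescue imaging test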;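 on inhibition: phospho-Erk level distribution per well compared with pooled transfected vehicle control wells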). The following applies: HeLa MKP-3 transfected, phospho-Erk imaging KS statistic, at 10 µM, cells stimulated with TPA for 15 min.
In test [4] the target is Dual specificity protein phosphatase 6 (Homo sapiens) (UniProt Q16828). The test is described as above. The following applies: HeLa MKP-3 transfected, phospho-Erk imaging KS statistic; at 10 µM; stronger effect = higher value; cells stimulated with TPA for 15 min.
For test [5], the target named is Voltage-gated potassium channel subunit beta-2 (Rattus norvegicus) (UniProt P62483). The experiment in a line: KvBeta enzyme negative modulators, primary screen, biochemical, NADPH fluorescence (AID 622).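 Further: slope of raw intensity against log time taken from 70 to 1610 s.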 The following applies: recombinant KvBeta, 4-cyanobenzaldehyde reduction, at 10 µM, stronger effect = higher value.
Test [6] shares this target. The experiment in a line: KvBeta positive modulators, primary screen, biochemical, NADPH fluorescence (AID 623;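 active means NADPH fluorescence slope more negative than the mean of all samples by about 3 SD, 99.7% confidence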;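 further: fluorescence intensity change per second fitted from 20 to 320 s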). The following applies: Recombinant KvBeta, NADPH fluorescence decrease slope, 10 min; at 10 µM; stronger effect = lower value.
Test [7] deals with Alpha-2C adrenergic receptor (Homo sapiens) (UniProt P18825). Description: modulators of alpha2C/GIRK thallium flux, primary screen, cell-based, HEK293 alpha2C/GIRK1/2 (AID 624;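 active means fluorescence slope after compound addition differing from the mean of all screened samples at 99.7% confidence, in either direction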;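 further: slope of fluorescence ratio to pre-addition baseline per second over 15 to 24 s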). The following applies: thallium flux BTC fluorescence, at 10 µM, actives lie on both sides.
The nature of test [8]: inhibitors of larval lipid processing in zebrafish, primary screen, whole organism, PED6 fluorescence, gall bladder and intestine (AID 686;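 active means a full or partial loss of lipid-probe fluorescence in the fish gall bladder, intestine or both, judged by eye; inactive means no fluorescence loss, or compound toxic to the fish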;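 further: larvae 5 to 7 days old with five fish per well; signal comes from phospholipase A2 cleavage of quenched PED6 carried via bile; overnight exposure to compound and PED6 before scoring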). The conditions noted are these: Zebrafish larvae PED6 lipid processing, fluorescence scoring; screened at 20 µM (by protocol). In a few lines:
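System: live zebrafish larvae aged 5-7 days, whole organism; measure: graded gall bladder and intestinal fluorescence inhibition per well; incubation: overnight exposure; reagent: ingested quenched lipid PED6 at 100 nM; signal: By-eye fluorescence microscopy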

A short description of test [9]: inhibitors of Chlamydomonas gravitaxis, primary screen, whole organism, Chlamydomonas reinhardtii, WT vs cilia-less mutant, absorbance, 96-well (AID 463189;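 active means inhibition at or above 50% relative to wild type and mutant plate controls; inactive means inhibition below 50%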;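 further: 0% = wild type cc124 cells in DMSO and 100% = ciliumless bld1 mutant cells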). The conditions noted are these: OD600 absorbance, 2 days, at 10 µM, stronger effect = higher value.
[10] abbreviates: measured here: cell density z-score.
[11] abbreviates: measured here: nuclear c-Myc green intensity z-score.
Setting [12] is: measured here: nuclear pErk red intensity z-score, stronger effect = higher value.

Activity calls are given as the source filed them.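 How the source made its calls, unless noted: active means fluorescence slope higher than the sample average by over 3 SD (cut at about -0.22 in these data, passing the limit was not always enough); inactive means the rest.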

Chain of Alpha-2C adrenergic receptor (Homo sapiens) (P18825 whole entry, looked up): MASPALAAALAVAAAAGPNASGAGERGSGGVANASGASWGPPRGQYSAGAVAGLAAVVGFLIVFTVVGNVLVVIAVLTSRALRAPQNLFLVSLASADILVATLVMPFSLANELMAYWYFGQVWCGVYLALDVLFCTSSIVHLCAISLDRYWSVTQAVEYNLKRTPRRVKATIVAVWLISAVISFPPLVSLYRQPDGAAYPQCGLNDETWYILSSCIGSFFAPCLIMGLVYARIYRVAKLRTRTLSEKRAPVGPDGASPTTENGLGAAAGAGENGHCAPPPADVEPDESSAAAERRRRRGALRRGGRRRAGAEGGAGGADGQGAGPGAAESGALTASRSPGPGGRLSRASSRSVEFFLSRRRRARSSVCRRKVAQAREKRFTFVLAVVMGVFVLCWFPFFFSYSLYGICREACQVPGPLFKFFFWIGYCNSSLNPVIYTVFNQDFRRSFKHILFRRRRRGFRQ
Chain of Voltage-gated potassium channel subunit beta-2 (Rattus norvegicus) (P62483 whole entry, looked up): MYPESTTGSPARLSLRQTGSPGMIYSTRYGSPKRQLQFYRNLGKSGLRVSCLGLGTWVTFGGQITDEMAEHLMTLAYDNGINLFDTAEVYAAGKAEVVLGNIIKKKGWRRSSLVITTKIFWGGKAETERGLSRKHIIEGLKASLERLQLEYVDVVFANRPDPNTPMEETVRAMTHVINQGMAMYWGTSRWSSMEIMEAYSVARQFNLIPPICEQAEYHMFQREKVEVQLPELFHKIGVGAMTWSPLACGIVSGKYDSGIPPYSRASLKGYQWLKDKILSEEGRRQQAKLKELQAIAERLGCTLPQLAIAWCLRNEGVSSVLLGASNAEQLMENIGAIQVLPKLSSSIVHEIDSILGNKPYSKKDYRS
Chain of Dual specificity protein phosphatase 6 (Homo sapiens) (Q16828 whole entry, looked up): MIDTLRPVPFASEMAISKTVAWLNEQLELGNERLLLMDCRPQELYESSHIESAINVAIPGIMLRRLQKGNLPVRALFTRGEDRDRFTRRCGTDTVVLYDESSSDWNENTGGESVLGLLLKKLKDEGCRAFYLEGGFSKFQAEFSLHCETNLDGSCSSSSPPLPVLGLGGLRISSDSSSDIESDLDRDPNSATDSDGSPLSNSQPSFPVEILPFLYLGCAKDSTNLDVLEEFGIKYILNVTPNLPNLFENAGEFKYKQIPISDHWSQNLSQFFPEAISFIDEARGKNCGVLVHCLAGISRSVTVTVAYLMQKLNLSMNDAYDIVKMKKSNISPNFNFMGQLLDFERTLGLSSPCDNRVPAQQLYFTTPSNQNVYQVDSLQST

For the molecule `CSc1nc2sc3c(c2c2nnnn12)CC(C)(C)OC3`, the cell count in test [1] turned out to be 661. Besides, the inhibition (as a rule, the drop in the measured response relative to a control, in per cent) was -6.7% (inactive) in test [1], -16.2% (inactive) in test [2], -5.89% (inactive) in test [4] and 16.5% (inactive) in [9]. This molecule gave a nuclei count in [2] of 187%. The z-score in test [3] (setting [10]) is -1.26; in [3] (setting [11]) it was 1.03; in [3] (setting [12]), 0.586. In addition, the fluorescence slope in test [5] is -0.496 (inactive). For the same molecule, the NADPH fluorescence slope in [6] was -6.6e-05 (inactive). The slope in test [7] was 0.00446 (inactive). The outcome in test [8] was inactive.

For `CCOC(=O)CC(=O)CSc1nc(N)c(C#N)c(-c2ccc(F)cc2)c1C#N`, in [1], the cell count came out at 650. In addition, the inhibition in test [1] was -5.7% (inactive); in test [2], 44% (inactive); in [4] it was -7.28% (inactive); in test [9], -14.2% (inactive). In test [2], this molecule showed a nuclei count of 167%. Moreover, the z-score in test [3] (setting [10]) is -1.03; in [3] (setting [11]) it was 0.96; in [3] (setting [12]), 2.1. The fluorescence slope in [5] is -0.366 (inactive). Further, the NADPH fluorescence slope in test [6] was -6.3e-05 (inactive). Also, the slope in test [7] was 0.00627 (inactive). In addition, the result in test [8] was inactive.

For `CCC1(C)Cc2c(sc3c2c(=O)n(C)c2nnc(SCC(=O)c4ccc(Cl)cc4)n32)CO1` (centres undefined), the cell count in test [1] is 559. Besides, the inhibition was -2.6% (inactive) in test [1], -61.6% (inactive) in test [2], 9.82% (inactive) in test [4] and -10.8% (inactive) in [9]. For the same molecule, in [2], the nuclei count is 121%. Further, the figures for the z-score in [3] (setting [10]), in test [3] (setting [11]) and in [3] (setting [12]) were -1.48, 3.25 and -1.65, respectively. Moreover, in test [5], the fluorescence slope was -0.37 (inactive). Moreover, the NADPH fluorescence slope in test [6] is 2e-05 (inactive). For the same molecule, the slope in [7] was 0.00685 (inactive). For the same molecule, the call in test [8] was inactive.

Turning to `Nc1nc(NC(=O)Cc2ccccc2)nn1-c1ccccc1`, the cell count in [1] stood at 330. Further, the inhibition in test [1] is -5.8% (inactive); in [2], 16% (inactive); in [4] it was 9.42% (inactive); in [9], 14.3% (inactive). This molecule also gave a nuclei count in [2] of 153%. The z-score in test [3] (setting [10]) is -1.12; in test [3] (setting [11]), 1.13; in test [3] (setting [12]), 0.973. Moreover, in [5], the fluorescence slope was -0.381 (inactive). In [6], the NADPH fluorescence slope is -0.000121 (inactive). For the same molecule, the slope in test [7] was 0.00768 (inactive). In addition, the outcome in test [8] was inactive.

For the molecule `CN1C2C=C3C(C#N)=C(N)C(C#N)(C#N)[C@@H](c4ccsc4)[C@@H]3C1CC2` (some centres undefined), the cell count in [1] came to 589. For the same molecule, the inhibition was -9.3% (inactive) in [1], 24% (inactive) in [2], 28.1% (inactive) in [4] and 6.82% (inactive) in [9]. Besides, the nuclei count in test [2] was 148%. For the same molecule, the figures for the z-score in test [3] (setting [10]), in test [3] (setting [11]) and in [3] (setting [12]) were 1.76, -1 and -0.0532, respectively. In test [5], the fluorescence slope is -0.396 (inactive). The NADPH fluorescence slope in test [6] is 4.1e-06 (inactive). Moreover, the slope in test [7] is 0.00648 (inactive). Also, the result in [8] was inactive.

As to `O=c1c2c3c(sc2n2cnnc2n1Cc1ccccc1)CN(Cc1ccccc1)CC3`, in test [1], the cell count came out at 620. The inhibition is -1.6% (inactive) in test [1], 66.2% (inactive) in [2], 6.04% (inactive) in [4] and 22.4% (inactive) in test [9]. The nuclei count in test [2] amounted to 104%. In addition, the z-score in test [3] (setting [10]) is 0.015; in [3] (setting [11]), 0.568; in [3] (setting [12]), 0.295. Further, the fluorescence slope in test [5] was -0.427 (inactive). For the same molecule, the NADPH fluorescence slope in [6] is -1.4e-05 (inactive). Moreover, the slope in test [7] is 0.0049 (inactive). For the same molecule, the molecule was called inactive in test [8].

For `Cn1ncc(N=Cc2ccccc2)c1C(N)=O`, the cell count in [1] turned out to be 599. Moreover, the inhibition in test [1] is 2.9% (inactive); in test [2] it was -32.8% (inactive); in [4] it was 18.6% (inactive); in test [9], -3.53% (inactive). Also, the nuclei count in [2] is 138%. Besides, the z-score was -2.18 in [3] (setting [10]), 0.507 in test [3] (setting [11]) and 1.65 in [3] (setting [12]). In addition, the fluorescence slope in test [5] is -0.54 (inactive). Moreover, the NADPH fluorescence slope in [6] was -8.2e-05 (inactive). Also, in [7], the slope was 0.00589 (inactive). In [8], the molecule was called inactive.

`CCOC(=O)CSc1nnc2n(C3CCCCC3)c(=O)c3c4c(sc3n12)CCCC4`: the cell count in test [1] came to 650. The inhibition was -11.4% (inactive) in test [1], -104% (inactive) in test [2], 1.75% (inactive) in test [4] and -1.33% (inactive) in [9]. In addition, the nuclei count in [2] stood at 146%. Besides, the z-score in test [3] (setting [10]) was -1.05; in test [3] (setting [11]), -0.745; in test [3] (setting [12]) it was -0.835. For the same molecule, in test [5], the fluorescence slope is -0.533 (inactive). Further, the NADPH fluorescence slope in [6] was -0.0001 (inactive). Moreover, the slope in test [7] was 0.00612 (inactive). Moreover, the molecule was classed as inactive in test [8].

As to `CCOC(=O)CCc1c(C)c(C#N)c2nc3ccccc3n2c1-n1ccnc1`, the cell count in test [1] stood at 559. Moreover, the inhibition was -4.6% (inactive) in [1], -37.8% (inactive) in test [2], 25.8% (inactive) in test [4] and -3.19% (inactive) in test [9]. This molecule yielded a nuclei count in test [2] of 140%. Also, the values for the z-score in [3] (setting [10]), in [3] (setting [11]) and in test [3] (setting [12]) were 1.11, -0.305 and 0.783, respectively. In addition, the fluorescence slope in [5] is -0.172 (inactive). Further, in [6], the NADPH fluorescence slope is -3.3e-07 (inactive). In addition, the slope in test [7] was 0.0062 (inactive). For the same molecule, the result in test [8] was inactive.

Turning to `COCc1[nH]nc2c1C(c1ccnc3ccccc13)C(C#N)=C(N)O2` (centres undefined), in test [1], the cell count was found to be 589. Further, the inhibition in [1] is -5% (inactive); in test [2], 26.1% (inactive); in test [4] it was 29.9% (inactive); in [9], 15.7% (inactive). The molecule also came in with a nuclei count in test [2] of 102%. The z-score in test [3] (setting [10]) is 0.598; in test [3] (setting [11]), -2.1; in test [3] (setting [12]) it was -0.301. For the same molecule, in [5], the fluorescence slope was -0.519 (inactive). In test [6], the NADPH fluorescence slope was -1.8e-05 (inactive). The slope in test [7] is 0.00587 (inactive). Moreover, the result in test [8] was inactive.

Regarding `CCN(CC)CCN1C(=O)C(=O)/C(=C(/O)c2ccc(F)cc2)C1c1ccncc1` (centres undefined), the cell count in [1] turned out to be 519. Besides, the inhibition in test [1] is -13.3% (inactive); in test [2], -36.8% (inactive); in test [4], -11.5% (inactive); in [9], -7.51% (inactive). Moreover, in [2], the nuclei count is 110%. Further, the z-score in test [3] (setting [10]) is 0.315; in test [3] (setting [11]), 0.605; in test [3] (setting [12]), -0.561. In addition, the fluorescence slope in [5] was -0.542 (inactive). In addition, in [6], the NADPH fluorescence slope is -1e-05 (inactive). In addition, the slope in test [7] is 0.00505 (inactive). The call in test [8] was inactive.

With `O=C(CN1C(=O)c2ccccc2C1=O)NCc1ccncc1`, in test [1], the cell count came out at 357. Moreover, the inhibition in test [1] is -6.8% (inactive); in test [2], -60.9% (inactive); in [4], -10.6% (inactive); in [9], 31% (inactive). The same molecule had a nuclei count in test [2] of 167%. Moreover, the z-score in test [3] (setting [10]) was 0.341; in test [3] (setting [11]), -1.51; in test [3] (setting [12]), 1.76. For the same molecule, the fluorescence slope in test [5] is -0.432 (inactive). Moreover, the NADPH fluorescence slope in test [6] is -0.000133 (inactive). Also, in test [7], the slope was 0.00529 (inactive). The molecule was called inactive in [8].

As to `Oc1ccc2c(c1)C1CCCC1(N1CCOCC1)O2` (centres undefined), the cell count in test [1] is 414. For the same molecule, the inhibition in test [1] was 0.7% (inactive); in test [2], -83.5% (inactive); in [4], 3.42% (inactive); in test [9], -3.55% (inactive). This molecule also registered a nuclei count in test [2] of 128%. Also, the z-score in test [3] (setting [10]) is 0.996; in test [3] (setting [11]) it was -0.205; in [3] (setting [12]), -1.79. Further, the fluorescence slope in test [5] was -0.458 (inactive). In [6], the NADPH fluorescence slope was -0.000124 (inactive). For the same molecule, the slope in test [7] was 0.005 (inactive). In addition, in [8], the outcome was inactive.
